Reference: ChEMBL document CHEMBL1139884, “Structure-based design, synthesis, and A-site rRNA cocrystal complexes of functionally novel aminoglycoside antibiotics: C2" ether analogues of paromomycin” (2007)
Values after ≈ are worked out from the molar mass of the structure shown.

Tests used:
Escherichia coli = experiment: Antimicrobial activity against Escherichia coli ATCC 25922 after 20 to 24 hrs; type: functional
Outline: (§1)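 Broth microdilution in duplicate; compound in 2.5% DMSO in water, overnight culture added to a final inoculum of about 10^2-10^3 CFU/well. Growth read as A595 after 20-24 h at 37°C, relative to a no-compound well. MIC reported as a range: complete inhibition at the higher concentration, viable cells at the lower. Ampicillin and tetracycline are the positive controls.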

Staphylococcus aureus = experiment: Antimicrobial activity against Staphylococcus aureus ATCC 13709 after 20 to 24 hrs; type: functional; outline: as §1

SMILES	MIC (Escherichia coli)	MIC (Staphylococcus aureus)
NC[C@@H]1O[C@H](O[C@H]2[C@@H](OCCNCc3ccc(N)nc3)[C@H](O[C@@H]3[C@@H](O)[C@H](N)C[C@H](N)[C@H]3O[C@H]3O[C@H](CO)[C@@H](O)[C@H](O)[C@H]3N)O[C@@H]2CO)[C@H](N)[C@@H](O)[C@@H]1O	3 µg/mL (≈ 3.92 µM)	0.3 µg/mL (≈ 0.392 µM)
NC[C@@H]1O[C@H](O[C@H]2[C@@H](OCCNCCc3ccc4ccccc4c3)[C@H](O[C@@H]3[C@@H](O)[C@H](N)C[C@H](N)[C@H]3O[C@H]3O[C@H](CO)[C@@H](O)[C@H](O)[C@H]3N)O[C@@H]2CO)[C@H](N)[C@@H](O)[C@@H]1O	10 µg/mL (≈ 12.3 µM)	1 µg/mL (≈ 1.23 µM)
CCCCCCCCN(CCCCCCCC)CCO[C@H]1[C@H](O[C@H]2C(O[C@H]3O[C@H](CO)[C@@H](O)[C@H](O)[C@H]3N)[C@@H](N)C[C@@H](N)[C@@H]2O)O[C@H](CO)[C@H]1O[C@H]1O[C@@H](CN)[C@@H](O)[C@H](O)[C@H]1N (some centres undefined)	5 µg/mL (≈ 5.66 µM)	1.2 µg/mL (≈ 1.36 µM)
NC[C@@H]1O[C@H](O[C@H]2[C@@H](OCCNCc3nc4ccccc4[nH]3)[C@H](O[C@@H]3[C@@H](O)[C@H](N)C[C@H](N)[C@H]3O[C@H]3O[C@H](CO)[C@@H](O)[C@H](O)[C@H]3N)O[C@@H]2CO)[C@H](N)[C@@H](O)[C@@H]1O	> 100 µg/mL	> 100 µg/mL
NC[C@@H]1O[C@H](O[C@H]2[C@@H](OCCNC3CCCc4ccccc43)[C@H](O[C@@H]3[C@@H](O)[C@H](N)C[C@H](N)[C@H]3O[C@H]3O[C@H](CO)[C@@H](O)[C@H](O)[C@H]3N)O[C@@H]2CO)[C@H](N)[C@@H](O)[C@@H]1O (some centres undefined)	> 10 µg/mL	1.25 µg/mL (≈ 1.58 µM)
NC[C@@H]1O[C@H](O[C@H]2[C@@H](OCCOCCCc3ccccc3)[C@H](O[C@@H]3[C@@H](O)[C@H](N)C[C@H](N)[C@H]3O[C@H]3O[C@H](CO)[C@@H](O)[C@H](O)[C@H]3N)O[C@@H]2CO)[C@H](N)[C@@H](O)[C@@H]1O	20 µg/mL (≈ 25.7 µM)	5 µg/mL (≈ 6.43 µM)
CC(C)(C)CCNCCO[C@H]1[C@H](O[C@@H]2[C@@H](O)[C@H](N)C[C@H](N)[C@H]2O[C@H]2O[C@H](CO)[C@@H](O)[C@H](O)[C@H]2N)O[C@H](CO)[C@H]1O[C@H]1O[C@@H](CN)[C@@H](O)[C@H](O)[C@H]1N	10 µg/mL (≈ 13.5 µM)	0.6 µg/mL (≈ 0.808 µM)
NC[C@@H]1O[C@H](O[C@H]2[C@@H](OCC(O)c3ccccc3)[C@H](O[C@@H]3[C@@H](O)[C@H](N)C[C@H](N)[C@H]3O[C@H]3O[C@H](CO)[C@@H](O)[C@H](O)[C@H]3N)O[C@@H]2CO)[C@H](N)[C@@H](O)[C@@H]1O (some centres undefined)	25 µg/mL (≈ 34 µM)	3 µg/mL (≈ 4.08 µM)
NC[C@@H]1O[C@H](O[C@H]2[C@@H](OCCNC3CCCCC3)[C@H](O[C@@H]3[C@@H](O)[C@H](N)C[C@H](N)[C@H]3O[C@H]3O[C@H](CO)[C@@H](O)[C@H](O)[C@H]3N)O[C@@H]2CO)[C@H](N)[C@@H](O)[C@@H]1O	3 µg/mL (≈ 4.05 µM)	3 µg/mL (≈ 4.05 µM)
CN(C)CCO[C@H]1[C@H](O[C@@H]2[C@@H](O)[C@H](N)C[C@H](N)[C@H]2O[C@H]2O[C@H](CO)[C@@H](O)[C@H](O)[C@H]2N)O[C@H](CO)[C@H]1O[C@H]1O[C@@H](CN)[C@@H](O)[C@H](O)[C@H]1N	12 µg/mL (≈ 17.5 µM)	6 µg/mL (≈ 8.74 µM)
NC[C@@H]1O[C@H](O[C@H]2[C@@H](OCCNCCc3ccc(C(F)(F)F)cc3)[C@H](O[C@@H]3[C@@H](O)[C@H](N)C[C@H](N)[C@H]3O[C@H]3O[C@H](CO)[C@@H](O)[C@H](O)[C@H]3N)O[C@@H]2CO)[C@H](N)[C@@H](O)[C@@H]1O	5 µg/mL (≈ 6.02 µM)	0.6 µg/mL (≈ 0.722 µM)
NC[C@@H]1O[C@H](O[C@H]2[C@@H](O)[C@H](O[C@@H]3[C@@H](O)[C@H](N)C[C@H](N)[C@H]3O[C@H]3O[C@H](CO)[C@@H](O)[C@H](O)[C@H]3N)O[C@@H]2CO)[C@H](N)[C@@H](O)[C@@H]1O [PAROMOMYCIN]	3 µg/mL (≈ 4.87 µM)	1 µg/mL (≈ 1.62 µM)
NC[C@@H]1O[C@H](O[C@H]2[C@@H](OCCNC3C4CC5CC3CC(C4)C5O)[C@H](O[C@@H]3[C@@H](O)[C@H](N)C[C@H](N)[C@H]3O[C@H]3O[C@H](CO)[C@@H](O)[C@H](O)[C@H]3N)O[C@@H]2CO)[C@H](N)[C@@H](O)[C@@H]1O (some centres undefined)	20 µg/mL (≈ 24.7 µM)	1 µg/mL (≈ 1.24 µM)
NC[C@@H]1O[C@H](O[C@H]2[C@@H](OCCCc3ccccc3)[C@H](O[C@@H]3[C@@H](O)[C@H](N)C[C@H](N)[C@H]3O[C@H]3O[C@H](CO)[C@@H](O)[C@H](O)[C@H]3N)O[C@@H]2CO)[C@H](N)[C@@H](O)[C@@H]1O	20 µg/mL (≈ 27.3 µM)	3 µg/mL (≈ 4.09 µM)
NC[C@@H]1O[C@H](O[C@H]2[C@@H](OCCNCCc3ccc(-c4ccccc4)cc3)[C@H](O[C@@H]3[C@@H](O)[C@H](N)C[C@H](N)[C@H]3O[C@H]3O[C@H](CO)[C@@H](O)[C@H](O)[C@H]3N)O[C@@H]2CO)[C@H](N)[C@@H](O)[C@@H]1O	20 µg/mL (≈ 23.8 µM)	5 µg/mL (≈ 5.96 µM)
NCCCNCCO[C@H]1[C@H](O[C@@H]2[C@@H](O)[C@H](N)C[C@H](N)[C@H]2O[C@H]2O[C@H](CO)[C@@H](O)[C@H](O)[C@H]2N)O[C@H](CO)[C@H]1O	6 µg/mL (≈ 10.8 µM)	6 µg/mL (≈ 10.8 µM)
NC[C@@H]1O[C@H](O[C@H]2[C@@H](OCCNCC3CCCNC3)[C@H](O[C@@H]3[C@@H](O)[C@H](N)C[C@H](N)[C@H]3O[C@H]3O[C@H](CO)[C@@H](O)[C@H](O)[C@H]3N)O[C@@H]2CO)[C@H](N)[C@@H](O)[C@@H]1O (some centres undefined)	1.5 µg/mL (≈ 1.98 µM)	3 µg/mL (≈ 3.97 µM)
